Data as given in publication PMC4721220 (Expert opinion on investigational drugs, 2013).
Where a SMILES comes first, the peptide text is derived from it.

How the values were obtained:
[1] = tested on: male or female rats; assay: Behavioral safety; format: in vivo, rat
[2] = tested on: rats; assay: Pentylenetetrazole convulsant activity; format: in vivo, rat; details: single dose 500 mg/kg IV, 60 min following pentylenetetrazole administration
[3] = target: hERG channel (Homo sapiens, UniProt Q12809); assay: hERG assay; format: cell-based; details: concentrations up to 5 mM
[4] = tested on: dog-isolated Purkinje fibers; assay: Electrophysiology in dog-isolated Purkinje fibers; format: cell-based; details: concentrations up to 1 mM, the highest evaluated
[5] = tested on: conscious instrumented dogs; assay: Cardiovascular safety in conscious instrumented dogs; format: in vivo, dog; details: single IV bolus doses up to 500 mg/kg
[6] = tested on: conscious rats; assay: Respiratory safety, plethysmography in conscious rats; format: in vivo, rat; details: single IV bolus dose up to 415 mg/kg, the highest dose evaluated
[7] = tested on: rats; assay: Single-dose IV toxicology study in rats; format: in vivo, rat
Method in brief: (§1)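 Single IV doses up to 1000 mg/kg were given to rats and dogs. End-points were clinical observations, body weight, clinical chemistry, hematology, urinalysis, and gross and microscopic pathology.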

[8] = tested on: dogs; assay: Single-dose IV toxicology study in dogs; format: in vivo, dog
Method in brief: as §1

[9] = tested on: rats; assay: 90-day twice-weekly IV repeated-dose study in rats; format: in vivo, rat; details: up to 300 mg/kg (highest evaluated)
[10] = tested on: dogs; assay: 90-day twice-weekly IV repeated-dose study in dogs; format: in vivo, dog; details: up to 200 mg/kg (highest evaluated)
[11] = Ames mutagenesis assay
[12] = tested on: mouse lymphoma; assay: Mouse lymphoma assay; format: cell-based
[13] = tested on: mouse; assay: Mouse micronucleus assay; details: in vivo
[14] = Compatibility with human blood, serum and plasma in vitro; details: concentrations up to 3 mg/ml in vitro
[15] = Plasma pharmacokinetics in rats; format: in vivo, rat
[16] = Plasma pharmacokinetics in dogs; format: in vivo, dog
[17] = Phase I safety and pharmacokinetics study in normal human volunteers; format: in vivo; details: for t1/2 initial / AUC(0-inf) / Cmax / clearance: plasma; for t1/2 initial: normal human volunteers, Mean ± SEM, n = 4; for Vd / AUC(0-inf) / Cmax / clearance: human, iv; for Vd: in vivo
Method in brief: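 Normal volunteers received a single IV dose via the antecubital vein, over a dose range of 0.5–25 mg/kg. Plasma Cmax and AUC were determined, with n = 4 subjects per dose, reported as Mean ± SEM.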

[18] = tested on: subjects with major depressive disorder; assay: Phase IIa safety; format: in vivo, human
Method in brief: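 Randomized, double-blind, placebo-controlled, parallel-group trial at 12 US centres (116 adults). Subjects had MDD by SCID and <25% response (ATRQ) to antidepressants in the current episode, followed by a 14-day antidepressant washout. Each received a single IV infusion over 3–15 min of normal saline or 1, 5, 10 or 30 mg/kg test compound. Subjects stayed ≥24 h in unit, with continuous ECG and pulse oximetry to 4 h, then follow-up visits.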

[19] = twice-weekly dosing for 3 months

Chain of hERG channel (Q12809 whole entry): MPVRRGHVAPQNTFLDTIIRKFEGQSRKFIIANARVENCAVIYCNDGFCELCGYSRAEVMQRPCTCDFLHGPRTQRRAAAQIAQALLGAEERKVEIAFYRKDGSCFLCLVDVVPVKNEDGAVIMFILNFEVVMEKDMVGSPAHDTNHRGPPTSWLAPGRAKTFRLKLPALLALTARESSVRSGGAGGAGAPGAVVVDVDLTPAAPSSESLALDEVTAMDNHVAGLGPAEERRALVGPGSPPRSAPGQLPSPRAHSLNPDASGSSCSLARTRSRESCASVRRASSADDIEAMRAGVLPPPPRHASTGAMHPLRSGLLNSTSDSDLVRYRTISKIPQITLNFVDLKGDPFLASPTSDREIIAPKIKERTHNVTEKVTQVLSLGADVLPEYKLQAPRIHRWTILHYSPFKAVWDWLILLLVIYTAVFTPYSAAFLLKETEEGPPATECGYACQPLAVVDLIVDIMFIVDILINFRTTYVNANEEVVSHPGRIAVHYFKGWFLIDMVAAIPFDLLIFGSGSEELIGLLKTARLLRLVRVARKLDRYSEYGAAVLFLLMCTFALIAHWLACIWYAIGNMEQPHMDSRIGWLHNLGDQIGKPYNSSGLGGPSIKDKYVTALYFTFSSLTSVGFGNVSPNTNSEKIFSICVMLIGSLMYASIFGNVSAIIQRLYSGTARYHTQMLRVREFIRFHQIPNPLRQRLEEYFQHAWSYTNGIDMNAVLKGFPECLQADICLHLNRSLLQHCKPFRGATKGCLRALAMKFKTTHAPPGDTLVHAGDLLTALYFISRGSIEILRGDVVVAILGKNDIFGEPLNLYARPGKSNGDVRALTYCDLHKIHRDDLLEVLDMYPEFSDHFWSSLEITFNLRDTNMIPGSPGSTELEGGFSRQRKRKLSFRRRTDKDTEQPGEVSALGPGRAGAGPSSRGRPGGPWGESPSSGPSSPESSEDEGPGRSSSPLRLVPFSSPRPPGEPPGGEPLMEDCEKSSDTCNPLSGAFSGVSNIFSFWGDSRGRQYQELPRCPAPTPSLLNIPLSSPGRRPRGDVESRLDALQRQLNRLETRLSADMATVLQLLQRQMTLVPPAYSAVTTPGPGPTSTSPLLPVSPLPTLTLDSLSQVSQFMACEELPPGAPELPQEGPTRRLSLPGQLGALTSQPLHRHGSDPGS

Structure (SMILES): C[C@@H](O)[C@H](N)C(=O)N1CCC[C@H]1C(=O)N1CCC[C@H]1C(=O)N[C@H](C(N)=O)[C@@H](C)O [GLYX-13] (H-TPPT-NH2)
- hyperlocomotion (signal for psychotomimetic effects) ([1]; any dose evaluated): did not induce hyperlocomotion
- adverse behavioral responses ([1]; single doses up to 500 mg/kg IV, the highest dose evaluated, male or female rats): No adverse behavioral responses
- motor coordination ([1]; up to 500 mg/kg IV, male or female rats): did not affect motor coordination
- convulsant activity [2]: did not affect convulsant activity
- current through the hERG channel [3]: did not affect current through the hERG channel
- electrophysiological parameters in Purkinje fibers [4]: did not significantly alter any of the electrophysiological parameters
- heart rate, blood pressure, ECG parameters [5]: nor did GLYX-13 administered at single IV bolus doses up to 500 mg/kg affect heart rate, blood pressure, or any ECG parameter
- respiratory parameters [6]: nor did GLYX-13 affect any respiratory parameter
- tolerability, single doses ([7]; doses up to 500 mg/kg IV): well tolerated
- toxicology findings, single dose ([7]; doses up to 1000 mg/kg IV): No observational, body weight, clinical chemistry, hematology, urinalysis, or gross or microscopic pathological signals were observed
- tolerability, single doses ([8]; doses up to 500 mg/kg IV): well tolerated
- toxicology findings, single dose ([8]; doses up to 1000 mg/kg IV): No observational, body weight, clinical chemistry, hematology, urinalysis, or gross or microscopic pathological signals were observed
- tolerability, repeated dose [9]: well tolerated
- tolerability, repeated dose [10]: well tolerated
- Ames mutagenesis [11]: inactive
- mouse lymphoma assay [12]: inactive
- mouse micronucleus assay [13]: inactive
- compatibility with human blood, serum, and plasma [14]: completely compatible
- plasma half-life ([15]; 30 – 300 mg/kg IV): 2 to 3 min
- half-life after repeated dosing [15, 19]: retained its short half-life
- plasma half-life ([16]; 20 – 200 mg/kg IV): 5 to 8 min
- half-life after repeated dosing [16, 19]: retained its short half-life
- t1/2 initial ([17]; 1 mg/kg IV): 4.7 ± 0.5 min
- t1/2 initial ([17]; 5 mg/kg IV): 7.4 ± 0.9 min
- t1/2 initial ([17]; 10 mg/kg IV): 9.0 ± 0.6 min
- t1/2 initial ([17]; 20 mg/kg IV): 14.0 ± 2.1 min
- increase of Cmax with dose ([17]; dose range 0.5 – 10 mg/kg IV): supralinearly
- increase of AUC with dose ([17]; dose range 0.5 – 25 mg/kg IV): supralinearly
- increase of Cmax with dose ([17]; dose range 10–25 mg/kg IV): linearly
- Vd ([17]; 1 mg/kg): 0.17 ± 0.03 L/kg
- Vd ([17]; 5 mg/kg): 0.31 ± 0.14 L/kg
- Vd ([17]; 10 mg/kg): 0.12 ± 0.01 L/kg
- Vd ([17]; 20 mg/kg): 0.1 ± 0.03 L/kg
- AUC(0-inf) ([17]; 1 mg/kg): 533 ng·h/mL
- Cmax ([17]; 1 mg/kg): 5.2 ± 0.9 µg/mL
- clearance ([17]; 1 mg/kg): 33.7 mL/min/kg
- AUC(0-inf) ([17]; 5 mg/kg): 4800 ng·h/mL
- Cmax ([17]; 5 mg/kg): 26 ± 11 µg/mL
- clearance ([17]; 5 mg/kg): 34.8 mL/min/kg
- AUC(0-inf) ([17]; 10 mg/kg): 19400 ng·h/mL
- Cmax ([17]; 10 mg/kg): 100 ± 21 µg/mL
- clearance ([17]; 10 mg/kg): 9 mL/min/kg
- AUC(0-inf) ([17]; 20 mg/kg): 67200 ng·h/mL
- Cmax ([17]; 20 mg/kg): 182 ± 56 µg/mL
- clearance ([17]; 20 mg/kg): 5 mL/min/kg
- suicidality (Columbia-Suicide Severity Rating Scale) ([18]; 14- or 28-day course of observation following dosing): did not cause any increase in suicidality
- BPRS+ score (psychotomimetic effects) ([18]; any time following dosing): did not increase BPRS+ score
- treatment-related serious adverse events ([18]; single IV dose 1, 5, 10 or 30 mg/kg): No treatment-related serious adverse events
